Tested on: U2OS
Experiment: Multiplex assay against U2OS
Format: toxicity, cell-based
Details: human
Procedure, shortened: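 Values for tubulin, mitochondrial-mass and membrane-permeability phenotypes are per cents of cells with healthy nuclei. These cells were identified by CellPathfinder machine-learning gating of live cells that had been stained at seeding with Hoechst33342, BioTracker Green Microtubule Cytoskeleton Dye, MitoTracker Red and Annexin V Alexa Fluor 680 and imaged on a CQ1 microscope at 37°C and 5% CO2 after compound addition. The gating first set Hoechst high-intensity objects apart from normal cells, then split normal cells into healthy, pyknosed or fragmented nuclei, and pyknosed cells into mitotic or apoptotic.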

[1] = 12 h, 1 µM, compound concentration 1 uM, replicate 1
[2] = 12 h, 1 µM, compound concentration 1 uM, replicate 2
[3] = 12 h, 10 µM, compound concentration 10 uM, replicate 1
[4] = 12 h, 10 µM, compound concentration 10 uM, replicate 2
[5] = 24 h, 1 µM, compound concentration 1 uM, replicate 1
[6] = 24 h, 1 µM, compound concentration 1 uM, replicate 2
[7] = 24 h, 10 µM, compound concentration 10 uM, replicate 1
[8] = 24 h, 10 µM, compound concentration 10 uM, replicate 2
[9] = 48 h, 1 µM, compound concentration 1 uM, replicate 1
[10] = 48 h, 1 µM, compound concentration 1 uM, replicate 2
[11] = 48 h, 10 µM, compound concentration 10 uM, replicate 1
[12] = 48 h, 10 µM, compound concentration 10 uM, replicate 2

COc1cc(Nc2nccc(-c3cnn4nc(OC)ccc34)n2)cc(C(F)(F)F)c1
Population Apoptotic (%) [1]: 27% | Population Fragmented Nuclei (%) [1]: 12% | Population Healthy Nuclei (%) [1]: 74% | Population Hoechst High Intensity Objects (%) [1]: 7% | Population Membrane Permeable-Phenotype (%) [1]: 6% | Population Mitochondria Different-Phenotype (%) [1]: 12% | Population Mitotic Cells (%) [1]: 72% | Population Normal (%) [1]: 92% | Population Pyknosed Nuclei (%) [1]: 12% | Population Tubulin-Different-Phenotype (%) [1]: 9% | Total Cell Count [1]: 189 | Population Apoptotic (%) [2]: 50% | Population Fragmented Nuclei (%) [2]: 8% | Population Healthy Nuclei (%) [2]: 86% | Population Hoechst High Intensity Objects (%) [2]: 3% | Population Membrane Permeable-Phenotype (%) [2]: 2% | Population Mitochondria Different-Phenotype (%) [2]: 16% | Population Mitotic Cells (%) [2]: 50% | Population Normal (%) [2]: 96% | Population Pyknosed Nuclei (%) [2]: 5% | Population Tubulin-Different-Phenotype (%) [2]: 16% | Total Cell Count [2]: 44 | Population Apoptotic (%) [3]: 60% | Population Fragmented Nuclei (%) [3]: 32% | Population Healthy Nuclei (%) [3]: 55% | Population Hoechst High Intensity Objects (%) [3]: 15% | Population Membrane Permeable-Phenotype (%) [3]: 7% | Population Mitochondria Different-Phenotype (%) [3]: 46% | Population Mitotic Cells (%) [3]: 39% | Population Normal (%) [3]: 84% | Population Pyknosed Nuclei (%) [3]: 11% | Population Tubulin-Different-Phenotype (%) [3]: 27% | Total Cell Count [3]: 192 | Population Apoptotic (%) [4]: 33% | Population Fragmented Nuclei (%) [4]: 27% | Population Healthy Nuclei (%) [4]: 61% | Population Hoechst High Intensity Objects (%) [4]: 34% | Population Membrane Permeable-Phenotype (%) [4]: 3% | Population Mitochondria Different-Phenotype (%) [4]: 6% | Population Mitotic Cells (%) [4]: 66% | Population Normal (%) [4]: 65% | Population Tubulin-Different-Phenotype (%) [4]: 15% | Total Cell Count [4]: 82 | Population Apoptotic (%) [5]: 24% | Population Fragmented Nuclei (%) [5]: 14% | Population Healthy Nuclei (%) [5]: 61% | Population Hoechst High Intensity Objects (%) [5]: 6% | Population Membrane Permeable-Phenotype (%) [5]: 7% | Population Mitochondria Different-Phenotype (%) [5]: 20% | Population Mitotic Cells (%) [5]: 75% | Population Normal (%) [5]: 93% | Population Pyknosed Nuclei (%) [5]: 24% | Population Tubulin-Different-Phenotype (%) [5]: 16% | Total Cell Count [5]: 214 | Population Apoptotic (%) [6]: 45% | Population Fragmented Nuclei (%) [6]: 10% | Population Healthy Nuclei (%) [6]: 77% | Population Hoechst High Intensity Objects (%) [6]: 2% | Population Membrane Permeable-Phenotype (%) [6]: 4% | Population Mitochondria Different-Phenotype (%) [6]: 10% | Population Mitotic Cells (%) [6]: 54% | Population Normal (%) [6]: 97% | Population Pyknosed Nuclei (%) [6]: 12% | Population Tubulin-Different-Phenotype (%) [6]: 19% | Total Cell Count [6]: 43 | Population Apoptotic (%) [7]: 65% | Population Fragmented Nuclei (%) [7]: 36% | Population Healthy Nuclei (%) [7]: 50% | Population Hoechst High Intensity Objects (%) [7]: 18% | Population Membrane Permeable-Phenotype (%) [7]: 2% | Population Mitochondria Different-Phenotype (%) [7]: 47% | Population Mitotic Cells (%) [7]: 34% | Population Normal (%) [7]: 81% | Population Pyknosed Nuclei (%) [7]: 13% | Population Tubulin-Different-Phenotype (%) [7]: 15% | Total Cell Count [7]: 197 | Population Apoptotic (%) [8]: 50% | Population Fragmented Nuclei (%) [8]: 26% | Population Healthy Nuclei (%) [8]: 56% | Population Hoechst High Intensity Objects (%) [8]: 29% | Population Membrane Permeable-Phenotype (%) [8]: 0% | Population Mitochondria Different-Phenotype (%) [8]: 23% | Population Mitotic Cells (%) [8]: 50% | Population Normal (%) [8]: 70% | Population Pyknosed Nuclei (%) [8]: 17% | Population Tubulin-Different-Phenotype (%) [8]: 11% | Total Cell Count [8]: 90 | Population Apoptotic (%) [9]: 53% | Population Fragmented Nuclei (%) [9]: 16% | Population Healthy Nuclei (%) [9]: 54% | Population Hoechst High Intensity Objects (%) [9]: 4% | Population Membrane Permeable-Phenotype (%) [9]: 6% | Population Mitochondria Different-Phenotype (%) [9]: 34% | Population Mitotic Cells (%) [9]: 46% | Population Normal (%) [9]: 95% | Population Pyknosed Nuclei (%) [9]: 28% | Population Tubulin-Different-Phenotype (%) [9]: 15% | Total Cell Count [9]: 257 | Population Apoptotic (%) [10]: 55% | Population Fragmented Nuclei (%) [10]: 11% | Population Healthy Nuclei (%) [10]: 81% | Population Hoechst High Intensity Objects (%) [10]: 7% | Population Membrane Permeable-Phenotype (%) [10]: 15% | Population Mitochondria Different-Phenotype (%) [10]: 17% | Population Mitotic Cells (%) [10]: 44% | Population Normal (%) [10]: 92% | Population Pyknosed Nuclei (%) [10]: 7% | Population Tubulin-Different-Phenotype (%) [10]: 20% | Total Cell Count [10]: 55 | Population Apoptotic (%) [11]: 62% | Population Fragmented Nuclei (%) [11]: 45% | Population Healthy Nuclei (%) [11]: 33% | Population Hoechst High Intensity Objects (%) [11]: 20% | Population Membrane Permeable-Phenotype (%) [11]: 14% | Population Mitochondria Different-Phenotype (%) [11]: 36% | Population Mitotic Cells (%) [11]: 37% | Population Normal (%) [11]: 79% | Population Pyknosed Nuclei (%) [11]: 21% | Population Tubulin-Different-Phenotype (%) [11]: 21% | Total Cell Count [11]: 200 | Population Apoptotic (%) [12]: 69% | Population Fragmented Nuclei (%) [12]: 26% | Population Healthy Nuclei (%) [12]: 48% | Population Hoechst High Intensity Objects (%) [12]: 27% | Population Membrane Permeable-Phenotype (%) [12]: 8% | Population Mitochondria Different-Phenotype (%) [12]: 25% | Population Mitotic Cells (%) [12]: 30% | Population Normal (%) [12]: 72% | Population Pyknosed Nuclei (%) [12]: 26% | Population Tubulin-Different-Phenotype (%) [12]: 20% | Total Cell Count [12]: 127

O=C(c1cc2c(cc1F)OC(c1ccc(F)cc1)(c1ccc(Cl)cc1Cl)O2)N1CCOCC1 (configuration not stated)
Population Apoptotic (%) [1]: 57% | Population Fragmented Nuclei (%) [1]: 19% | Population Healthy Nuclei (%) [1]: 67% | Population Hoechst High Intensity Objects (%) [1]: 10% | Population Membrane Permeable-Phenotype (%) [1]: 7% | Population Mitochondria Different-Phenotype (%) [1]: 17% | Population Mitotic Cells (%) [1]: 42% | Population Normal (%) [1]: 89% | Population Pyknosed Nuclei (%) [1]: 13% | Total Cell Count [1]: 120 | Population Apoptotic (%) [2]: 50% | Population Fragmented Nuclei (%) [2]: 18% | Population Healthy Nuclei (%) [2]: 68% | Population Hoechst High Intensity Objects (%) [2]: 7% | Population Membrane Permeable-Phenotype (%) [2]: 9% | Population Mitochondria Different-Phenotype (%) [2]: 12% | Population Mitotic Cells (%) [2]: 50% | Population Normal (%) [2]: 92% | Population Pyknosed Nuclei (%) [2]: 12% | Population Tubulin-Different-Phenotype (%) [2]: 15% | Total Cell Count [2]: 78 | Population Apoptotic (%) [3]: 50% | Population Healthy Nuclei (%) [3]: 67% | Population Hoechst High Intensity Objects (%) [3]: 8% | Population Membrane Permeable-Phenotype (%) [3]: 46% | Population Mitotic Cells (%) [3]: 50% | Population Normal (%) [3]: 91% | Population Pyknosed Nuclei (%) [3]: 21% | Total Cell Count [3]: 116 | Population Apoptotic (%) [4]: 71% | Population Fragmented Nuclei (%) [4]: 10% | Population Healthy Nuclei (%) [4]: 78% | Population Hoechst High Intensity Objects (%) [4]: 4% | Population Membrane Permeable-Phenotype (%) [4]: 47% | Population Mitochondria Different-Phenotype (%) [4]: 96% | Population Mitotic Cells (%) [4]: 28% | Population Normal (%) [4]: 95% | Population Pyknosed Nuclei (%) [4]: 10% | Population Tubulin-Different-Phenotype (%) [4]: 100% | Total Cell Count [4]: 52 | Population Apoptotic (%) [5]: 44% | Population Fragmented Nuclei (%) [5]: 17% | Population Healthy Nuclei (%) [5]: 68% | Population Hoechst High Intensity Objects (%) [5]: 7% | Population Membrane Permeable-Phenotype (%) [5]: 5% | Population Mitochondria Different-Phenotype (%) [5]: 14% | Population Mitotic Cells (%) [5]: 55% | Population Normal (%) [5]: 92% | Population Pyknosed Nuclei (%) [5]: 14% | Population Tubulin-Different-Phenotype (%) [5]: 12% | Total Cell Count [5]: 130 | Population Apoptotic (%) [6]: 33% | Population Fragmented Nuclei (%) [6]: 5% | Population Healthy Nuclei (%) [6]: 88% | Population Hoechst High Intensity Objects (%) [6]: 10% | Population Membrane Permeable-Phenotype (%) [6]: 10% | Population Mitochondria Different-Phenotype (%) [6]: 15% | Population Mitotic Cells (%) [6]: 66% | Population Normal (%) [6]: 89% | Population Pyknosed Nuclei (%) [6]: 5% | Population Tubulin-Different-Phenotype (%) [6]: 21% | Total Cell Count [6]: 85 | Population Apoptotic (%) [7]: 67% | Population Fragmented Nuclei (%) [7]: 16% | Population Healthy Nuclei (%) [7]: 55% | Population Hoechst High Intensity Objects (%) [7]: 8% | Population Membrane Permeable-Phenotype (%) [7]: 48% | Population Mitochondria Different-Phenotype (%) [7]: 98% | Population Mitotic Cells (%) [7]: 32% | Population Normal (%) [7]: 91% | Population Pyknosed Nuclei (%) [7]: 28% | Population Tubulin-Different-Phenotype (%) [7]: 100% | Total Cell Count [7]: 137 | Population Apoptotic (%) [8]: 66% | Population Fragmented Nuclei (%) [8]: 8% | Population Healthy Nuclei (%) [8]: 62% | Population Hoechst High Intensity Objects (%) [8]: 6% | Population Membrane Permeable-Phenotype (%) [8]: 64% | Population Mitochondria Different-Phenotype (%) [8]: 100% | Population Mitotic Cells (%) [8]: 33% | Population Normal (%) [8]: 93% | Population Pyknosed Nuclei (%) [8]: 29% | Total Cell Count [8]: 58 | Population Apoptotic (%) [9]: 62% | Population Fragmented Nuclei (%) [9]: 14% | Population Healthy Nuclei (%) [9]: 75% | Population Hoechst High Intensity Objects (%) [9]: 7% | Population Membrane Permeable-Phenotype (%) [9]: 4% | Population Mitochondria Different-Phenotype (%) [9]: 11% | Population Mitotic Cells (%) [9]: 37% | Population Normal (%) [9]: 92% | Population Pyknosed Nuclei (%) [9]: 9% | Population Tubulin-Different-Phenotype (%) [9]: 9% | Total Cell Count [9]: 127 | Population Apoptotic (%) [10]: 60% | Population Fragmented Nuclei (%) [10]: 8% | Population Healthy Nuclei (%) [10]: 84% | Population Hoechst High Intensity Objects (%) [10]: 4% | Population Membrane Permeable-Phenotype (%) [10]: 6% | Population Mitochondria Different-Phenotype (%) [10]: 13% | Population Mitotic Cells (%) [10]: 40% | Population Normal (%) [10]: 96% | Population Pyknosed Nuclei (%) [10]: 6% | Population Tubulin-Different-Phenotype (%) [10]: 16% | Total Cell Count [10]: 78 | Population Apoptotic (%) [11]: 57% | Population Fragmented Nuclei (%) [11]: 20% | Population Healthy Nuclei (%) [11]: 44% | Population Hoechst High Intensity Objects (%) [11]: 14% | Population Membrane Permeable-Phenotype (%) [11]: 65% | Population Mitochondria Different-Phenotype (%) [11]: 93% | Population Mitotic Cells (%) [11]: 42% | Population Normal (%) [11]: 85% | Population Pyknosed Nuclei (%) [11]: 34% | Population Tubulin-Different-Phenotype (%) [11]: 100% | Total Cell Count [11]: 179 | Population Apoptotic (%) [12]: 71% | Population Fragmented Nuclei (%) [12]: 17% | Population Healthy Nuclei (%) [12]: 50% | Population Hoechst High Intensity Objects (%) [12]: 8% | Population Membrane Permeable-Phenotype (%) [12]: 76% | Population Mitochondria Different-Phenotype (%) [12]: 100% | Population Mitotic Cells (%) [12]: 28% | Population Normal (%) [12]: 91% | Population Pyknosed Nuclei (%) [12]: 31% | Total Cell Count [12]: 75

From ChEMBL document CHEMBL4689842, “EUbOPEN Chemogenomics Library wave 1” (2021)
